# SENP1 FRET inh = human SENP1 catalytic domain inhibitors, primary screen, biochemical, FRET, uHTS; Sentrin-specific protease 1 (Homo sapiens), Q9P0U3; recombinant SENP1 catalytic domain, CyPet-SUMO1-YPet FRET cleavage; inhibition, % at 10 µM; 360,000 compounds, 0.21% hits; AID 624204, 2012;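 active means inhibition at least 30% at 10 µM, raw YFP signal under a set limit, fluorescence ratio 0.5 to 1.5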;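 further: 0% = enzyme with DMSO and 100% = no enzyme wells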
#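 Material: hSENP1 catalytic domain, recombinant; medium: Tris pH 8 with BME, BSA, NP40 and catalase; compound: single concentration of 10 µM compound, 0.5% DMSO final; technique: FRET read of cyan and yellow fluorescence; timing: 50 min enzyme reaction, room temperature, light-protected; reagent: SFCypet-SUMO1-SFYpet substrate at 25 nM; control set: no-enzyme low, enzyme-DMSO high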
# SENP7 block = SENP7 protease inhibitors, primary screen, biochemical, luminescence, uHTS; recombinant SENP7, Z-RLRGG-aminoluciferin luminescence, 40 min; inhibition, % at 5 µM; 330,000 compounds, 1.5% hits;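 active means inhibition above about 50% at the single test dose, limit read from the data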;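 further: plate controls were DMSO with enzyme for no effect and no enzyme buffer wells for full effect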
# SENP8 block-1 = human SENP8 protease inhibitors, primary screen, biochemical, fluorescence, Nedd8 protein substrate, uHTS | AID 602440, 2012 | recombinant SENP8 | Sentrin-specific protease 8 (Homo sapiens), Q96LD8 | inhibition, % at 20 µM | 360,000 compounds, 0.64% hits; in the data active means inhibition mostly above about 40%, no sharp cut-off; inactive means mostly below about 27%
# SENP8 block-2 = SENP8 protease inhibitors, primary screen, biochemical, luminescence; purified SENP8, Z-RLRGG-aminoluciferin cleavage; inhibition, % at 10 µM; 330,000 compounds, 1.2% hits; in the data active means inhibition above about 50%
# SENP6 inh = SENP6 protease inhibitors, primary screen, biochemical, luminescence, uHTS; inhibition, % at 10 µM; 330,000 compounds, 1.8% hits; Recombinant SENP6 catalytic domain, aminoluciferin luminescence;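 active means inhibition above about 50% at the single tested dose, limit read from the data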;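 further: plate controls were DMSO wells with enzyme for no effect and DMSO wells lacking enzyme for full effect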
# Target sequence (Q9GZR1 628-1112 limits assumed): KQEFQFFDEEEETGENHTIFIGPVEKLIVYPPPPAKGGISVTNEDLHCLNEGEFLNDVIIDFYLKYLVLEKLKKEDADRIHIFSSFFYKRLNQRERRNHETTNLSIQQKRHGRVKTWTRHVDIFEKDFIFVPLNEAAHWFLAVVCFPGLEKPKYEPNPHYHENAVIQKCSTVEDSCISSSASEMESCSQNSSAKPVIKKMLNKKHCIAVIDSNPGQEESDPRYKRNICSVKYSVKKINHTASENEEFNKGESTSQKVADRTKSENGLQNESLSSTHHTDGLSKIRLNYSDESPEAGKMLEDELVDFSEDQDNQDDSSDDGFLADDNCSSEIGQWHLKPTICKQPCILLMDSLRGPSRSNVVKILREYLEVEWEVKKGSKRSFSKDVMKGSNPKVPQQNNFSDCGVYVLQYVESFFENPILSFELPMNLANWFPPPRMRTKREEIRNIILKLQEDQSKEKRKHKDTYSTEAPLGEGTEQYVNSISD
# SENP8 inh conf = human SENP8 protease inhibitors, confirmation, biochemical, Nedd8 protein substrate, single concentration; shares compounds with SENP8 block-1; purified SENP8, Nedd8-AMC/pro-Nedd8 cleavage fluorescence, 30 min; 1,400 compounds, 15% hits; inhibition, % at 25 µM; in the data active means inhibition mostly above about 39%, no sharp cut-off; inactive means mostly below about 34%
# An asterisk follows results filed as active; / = no result given. Hits are enriched below; roughly 2.5% of the tested compounds scored in any of these assays.
SMILES,SENP1 FRET inh,SENP7 block,SENP8 block-1,SENP8 block-2,SENP6 inh,SENP8 inh conf
CCC(CO)Oc1cc(NCc2cccc(C)c2)c2ncn(C(C)C)c2c1 (stereo not given),1,10,42*,3,-5,54*
CCOc1ccc(OCc2ccc(C(=O)N/N=C(\C)c3ccccn3)cc2)cc1,0,/,4,/,/,/
O=C(NCCc1c[nH]c2ccccc12)C1CCC(=O)N(CCc2cccc(F)c2)C1 (stereo not given),2,0,2,-8,5,/
COc1ccc(NC(=O)N(C)C[C@H]2Oc3c(NS(=O)(=O)c4cccs4)cccc3C(=O)N([C@@H](C)CO)C[C@@H]2C)cc1,1,3,10,-5,-18,/
CN1CCN(C2=C(Cl)C(=O)N(C3CCCCC3)C2=O)CC1,16,5,41*,5,7,5
CC1=CN2C(=N)/C(=C/c3ccc([N+](=O)[O-])o3)C(=O)N=C2S1,16,/,18,/,/,/
CCC1=NN(C(=O)c2ccc([N+](=O)[O-])cc2)C(O)(c2ccccc2)C1 (stereo not given),6,3,50*,8,4,17
CCOC1=C2CN(S(=O)(=O)c3ccc(C)cc3)[C@H](c3ccccc3)C[C@@H]2N(S(=O)(=O)c2ccc(Br)cc2)[C@H](c2ccccc2)C1,1,/,15,/,/,/
CC(=O)COc1ccc(-c2csnn2)cc1,0,-5,5,-3,-22,/
CCOc1[nH]n(-c2ccccc2)c(=O)c1C=Nc1ccc(Cl)cc1,3,0,40*,-6,-11,12
CCOC(=O)c1c(NC(=O)COC(=O)Cn2cnc3c2c(=O)n(C)c(=O)n3C)sc(C)c1CC,2,0,-11,-3,0,/
Oc1cccc2cnccc12,2,0,7,-1,-7,/
CC1CN(S(=O)(=O)c2ccc(C(=O)N(C)C3CCCCC3)cc2)CC(C)O1 (stereo not given),1,-4,13,3,-11,/
Cc1ccc(C)c(NC(=S)/C(=C(\[O-])c2ccc(Cl)s2)[n+]2ccccc2)c1,-6,-1,69*,-2,38,41
CC1=[N+](C)N(c2ccccc2)C(=O)C1N=Cc1c(Cl)cccc1Cl (stereo not given),-1,-5,13,-3,12,/
COc1ccc(OCC(O)CN2CC(C)OC(C)C2)cc1 (stereo not given),1,-5,3,-5,-8,/
CCc1cc(CNC(=O)C2CCC(=O)N(Cc3cccc(F)c3)C2)on1 (stereo not given),1,-4,1,-7,-13,/
O=C1CCCC(O)=C1N=Nc1ccc(C(=O)O)cc1,4,-13,26,3,-5,/
COc1cc([N+](=O)[O-])cc2sc(NC(C)=O)nc12,-17,-2,59*,-10,-20,12
COc1ccc(C(=O)COc2ccc(C)cc2NC(C)=O)cc1,4,-7,41*,-2,-2,8
CC(NC(=O)Nc1ccc(O)cc1)(C(F)(F)F)C(F)(F)F,0,9,78*,-1,-12,18
c1ccc2c(c1)Cn1nnnc1-2,3,-12,2,-8,3,/
COc1cc(OC)cc(C(=O)O/N=C(\N)c2cccc(C)c2)c1,2,12,7,-8,-3,/
O=C(Nc1ccccc1F)c1csc([C@@H]2C[C@H](O)[C@@H](CO)O2)n1,-1,/,14,/,/,/
Cc1cccc(C(=O)NNC(=O)C2CCCCC2)c1O,0,/,-167,/,/,/
SMILES,SENP1 FRET inh,SENP7 block,SENP8 block-1,SENP8 block-2,SENP6 inh,SENP8 inh conf
COc1ccc(C(=O)OCCCN(C)C)cc1OC,0,8,41*,2,8,-7
CCc1ccc2c(c1)c1nnc(NN)nc1n2C,-1,-6,64*,6,13,-4
O=C(Nc1c(-c2ccccc2)[nH][nH]c1=O)c1ccc(Br)cc1,2,/,58*,/,/,22
CN(C)c1ccc(N2C(=NC(=O)CCC3CCCC3)SC3CS(=O)(=O)CC32)cc1 (stereo not given),4,1,9,5,-18,/
Cc1ccc(-n2nc3ccc(NC(=O)c4ccco4)cc3n2)cc1,-32,-2,-498,-4,1,/
CC(=O)Nc1ccc(CN(C)c2c(C)nc3ccc(C(=O)Nc4ccc(Cl)c(Cl)c4)cn23)cc1,-8,/,20,/,/,/
COc1ccc2c(c1)Cc1sc(NC(=O)c3cccnc3)nc1-2,-2,84*,64*,86*,89*,25
Nc1c(-c2cccc(Cl)c2)cnn1-c1ccccc1,2,38,13,21,20,/
COC(=O)C(N)CCCCN (stereo not given),2,5,43*,5,-8,5
CCCn1c2ccc(F)cc2c2nnc(NN)nc21,-1,-3,70*,0,9,17
CCOC(=O)c1sc(NC(=O)c2ccc(S(=O)(=O)N(C)C)cc2)cc1C,2,4,-4,-4,-3,/
CC(=O)Oc1ccc2c(c1)CCC1C2CCC2(C)C(OC(C)=O)CCC12 (stereo not given),1,/,47*,/,/,6
CCOC(=O)c1c(-c2cccc([N+](=O)[O-])c2)csc1NC(=O)CCCOc1ccccc1OC,1,/,45*,/,/,26
COC(=O)c1ccccc1Oc1cc(C(F)(F)F)nc(-c2ccccn2)n1,4,-5,22,-5,-9,/
CC(Nc1c([N+](=O)[O-])c(=O)oc2ccccc12)C(Cl)c1ccccc1 (stereo not given),-1,4,52*,2,-13,11
O=S(=O)(Nc1cccc(-n2cnnn2)c1)c1ccccc1F,1,-3,1,5,12,/
COc1cccc(Cl)c1NC(=O)N1CCc2c([nH]c3ccccc23)C1C(F)(F)F (stereo not given),-2,4,4,-3,-16,/
Cc1cc(C)cc(NC(=O)CN(C)S(=O)(=O)c2cnc[nH]2)c1,-1,1,42*,-6,0,-5
COc1ccc(NC(=O)COC(=O)CC2CC3CCC2C3)c([N+](=O)[O-])c1 (stereo not given),6,-1,40*,-6,1,23
CC(=O)c1sc(NC(=O)CSCc2c(C)noc2C)nc1-c1ccccc1,2,-5,-1,-2,-12,/
COCOc1cc(O)c(C(=O)/C=C/c2ccccc2)c(OCOC)c1,3,-9,51*,12,7,6

# Screening results deposited in PubChem BioAssay by Sanford-Burnham Center for Chemical Genomics.
